Screening results (PubChem)
TRPC4 agonist: opens the mouse TRPC4 cation channel. Q9QUQ5. HEK293 TRPC4beta/mu-opioid, Fluo4 calcium fluorescence; stronger effect = higher value. B-score at 10 µM. 0.49% of 310,000 active. AID 2237;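 active = B-score above 5 SD of library B-scores, and initial fluorescence ratio not above library mean plus 5 SD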;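 note: positive B-score marks a calcium rise read as TRPC4 activation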
Target sequence (Q9QUQ5 whole entry, looked up): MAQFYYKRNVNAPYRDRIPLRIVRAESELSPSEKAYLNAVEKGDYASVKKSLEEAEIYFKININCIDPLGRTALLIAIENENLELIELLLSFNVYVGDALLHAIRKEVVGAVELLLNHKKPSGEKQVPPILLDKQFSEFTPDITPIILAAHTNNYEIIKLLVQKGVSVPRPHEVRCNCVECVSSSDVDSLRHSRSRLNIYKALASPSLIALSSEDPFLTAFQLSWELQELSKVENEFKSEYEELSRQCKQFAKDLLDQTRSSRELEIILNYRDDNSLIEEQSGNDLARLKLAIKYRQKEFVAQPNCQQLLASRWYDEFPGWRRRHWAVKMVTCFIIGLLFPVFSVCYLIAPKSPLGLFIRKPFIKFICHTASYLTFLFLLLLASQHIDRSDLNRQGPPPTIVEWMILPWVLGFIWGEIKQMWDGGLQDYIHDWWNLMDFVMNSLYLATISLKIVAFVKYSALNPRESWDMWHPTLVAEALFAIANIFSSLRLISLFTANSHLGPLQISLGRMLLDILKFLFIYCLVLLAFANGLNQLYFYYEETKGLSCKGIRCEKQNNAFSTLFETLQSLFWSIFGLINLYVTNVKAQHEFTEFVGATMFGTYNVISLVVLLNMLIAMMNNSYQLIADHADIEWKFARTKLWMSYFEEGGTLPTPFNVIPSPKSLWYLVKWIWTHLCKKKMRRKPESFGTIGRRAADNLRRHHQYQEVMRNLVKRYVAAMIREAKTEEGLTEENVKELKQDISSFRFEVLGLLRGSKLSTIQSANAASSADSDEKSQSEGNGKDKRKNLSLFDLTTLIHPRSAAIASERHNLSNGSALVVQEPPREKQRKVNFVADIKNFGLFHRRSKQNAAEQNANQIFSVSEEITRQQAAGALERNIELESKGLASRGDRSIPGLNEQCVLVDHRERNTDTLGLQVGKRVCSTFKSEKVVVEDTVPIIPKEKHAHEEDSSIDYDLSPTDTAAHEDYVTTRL
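system = HEK293 cells stably co-expressing mouse TRPC4beta and mu-opioid receptor | schedule = Fluo4 dye loading 45 min at room temperature, 110 s recording | measure = B-scored integrated calcium fluorescence ratio | signal = Fluo4 calcium-sensitive dye fluorescence, kinetic, 1 Hz baseline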
TRPC6 inh: inhibitors of mouse TRPC6 channel; Q61143; AID 2553; B-score at 10 µM; 1.1% of 310,000 active; HEK293-TRPC6, membrane potential dye, ACh-evoked depolarization; stronger effect = lower value;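 active = B-score under library mean minus 3 SD, initial fluorescence not abnormally high, positive integrated signal ratio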;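 note: B-score derived from integrated fluorescence ratio over the kinetic read; more negative B-score means stronger inhibition of depolarization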
TRPC6 act: activates the mouse TRPC6 cation channel; HEK293-TRPC6 membrane potential dye fluorescence; stronger effect = higher value; Q61143; 0.13% of 310,000 active; AID 2550; B-score at 10 µM;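 active = B-score of the integrated fluorescence ratio above library mean plus 3 SD, and starting fluorescence ratio within library mean plus 5 SD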;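 note: higher score means more depolarization so channel activation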
TRPC4 block: TRPC4 (mouse) channel inhibition | B-score at 10 µM | 0.39% of 300,000 active | HEK293 TRPC4beta/mu-opioid, DAMGO-evoked Fluo4 calcium flux; stronger effect = lower value;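 active = B-score over 3 SD under the library average, no early fluorescence shift, positive overall ratio signal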
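Assay system – HEK293 line stably carrying TRPC4beta and mu-opioid receptor · Doses – single dose · Detection – Fluo4 calcium-dye fluorescence, kinetic read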
TRPC4 potent: TRPC4 (mouse) allosteric potentiation. Q9QUQ5. HEK293 TRPC4beta/mu-opioid, DAMGO EC20, Fluo-4 Ca2+ flux; stronger effect = higher value. 0.42% of 310,000 active. AID 2227. B-score at 10 µM;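 active = B-score of calcium response area above 5 SD of library B-scores, with initial fluorescence ratio within 5 SD of library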
Large screens that a line does not name were inactive. Most compounds without a hit are left out; they make up all but 2.3% or so of the library.

COc1ccc(/C=C2\SC(=O)N(CC(=O)Nc3ccc(F)cc3)C2=O)cc1O	TRPC4 potent 11
O=C1c2ccccc2C2(c3ccccc3)N1CCN2C(=O)C(Cl)(Cl)Cl (stereo unspecified)	none
NC(=O)NCCN1CCN(c2ncc(C(F)(F)F)cc2Cl)CC1	TRPC4 potent 15
C1CCN(c2nc3nonc3nc2NCC2CCOCC2)CC1	none
O=C(Cc1ccccc1F)NC1CCCN(Cc2ccc(Cl)cc2)C1 (stereo unspecified)	TRPC4 agonist 44
COCCN1CCN(c2c(C)c(C)nc3cc(-c4cccc(OC)c4)nn23)CC1	TRPC4 agonist 48
O=C(NCC(c1ccco1)N1CCc2ccccc21)C(=O)Nc1ccccc1 (stereo unspecified)	none
O=C(COC(=O)COc1ccccc1[N+](=O)[O-])Nc1ccc(S(=O)(=O)N2CCCCC2)cc1	none
Cc1[nH]n2c(=O)c3c(nc2c1-c1ccccc1)CCC3	TRPC4 block -6
O=C(O)CCc1ccc(-c2cccs2)n1CC(=O)Nc1ccccc1C(F)(F)F	none
CCOc1ccc(CSC2=NCCN2)cc1[N+](=O)[O-]	TRPC4 potent 11
CC(C)Cc1csc(NC(=O)c2ccc(Cl)cc2)c1C(=O)O	TRPC4 agonist 48
O=[N+]([O-])c1cc(Cl)ccc1N1CCN(c2ccccc2O)CC1	TRPC4 potent 12
CN(C(=O)CSc1ncnc2scc(-c3ccccc3)c12)C1CCS(=O)(=O)C1 (stereo unspecified)	none
COc1ccc(-c2cc(C(=O)Nc3ccccc3SC)no2)cc1OC	none
COc1ccc(CNC2CCCC2)c(OC)c1OC	none
Cc1ccc(/C=C2\SC(=S)N(C(Cc3ccccc3)C(=O)O)C2=O)cc1 (stereo unspecified)	TRPC4 block -8
COc1ccccc1N(C(=O)c1snc(C(N)=O)c1N)C(C(=O)NCc1ccccc1)c1ccc(C)o1 (stereo unspecified)	TRPC4 block -6
COC(=O)c1cc(NC(=O)CSc2nnc(CN3CCOCC3)n2C)ccc1Cl	none
Clc1ccc(CN2C3=NCCCN3c3ccccc32)cc1Cl	TRPC4 block -6
CNCCCOc1cccc(OC(C)C)c1	none
CCN(N)C(=S)Nc1ccc(F)cc1	none
O=C(CSc1nccn1Cc1ccc(F)cc1)Nc1ccc(F)cc1F	none
Cc1ccc(C2c3c(C)nn(-c4ccc([N+](=O)[O-])cc4)c3N=C3C(=O)Nc4ccccc4N32)cc1 (stereo unspecified)	TRPC6 inh -5.28
COc1cc(OC)cc(C(=O)NC2CCCN(Cc3ccc(Cl)cc3)C2)c1 (stereo unspecified)	TRPC4 agonist 92
COc1ccc(CC(=O)Nc2ccccc2Oc2ccccc2)cc1	TRPC4 block -6
COc1ccc(OC)c(-c2cc(C(=O)Nc3c(C)nn(Cc4ccccc4)c3C)no2)c1	none
CN1CCN(Cc2cccc(Oc3ccc(Cl)cc3)c2)CC1	TRPC4 potent 19
O=c1cc(N2CCCCC2)c(-c2ccccc2)nn1Cc1ccccc1Cl	TRPC4 potent 14
COc1ccc(OCc2cc(C(=O)N3CCN(CC(=O)N(C)C)CC3)no2)c(Cl)c1	none
Cc1ccc(CCC(=O)Nc2ccc([N+](=O)[O-])cc2)o1	none
Cn1cc(CN2CCCCC2CO)c(-c2ccc(Oc3ccccc3)cc2)n1 (stereo unspecified)	TRPC4 block -7
N=c1c2c(ncn1Cc1ccco1)Oc1ccc3ccccc3c1C2c1ccccc1 (stereo unspecified)	none
O=C(c1ccccc1F)N1CCN(c2ccc([N+](=O)[O-])c3ncccc23)CC1	none
CCCC(=O)Nc1cccc2c1CCCC2	none
CCc1nnc(NC(=O)CCC(=O)Nc2ccc(C)cc2)s1	none
COc1cc(/C=C2\S/C(=N/S(=O)(=O)c3ccc(C)cc3)NC2=O)c([N+](=O)[O-])cc1OC	none
COc1ccc(-c2nn(-c3ccccc3C)cc2CNC(C)c2cn(C)nc2C)cc1F (stereo unspecified)	TRPC4 agonist 118
CCCN1C2=NCCN2c2cc(C)c(C)cc21	TRPC4 block -7
COc1ccc(C2CC(=O)N3CN(c4ccc(C)c(Cl)c4)CSC3=C2C#N)cc1OC (stereo unspecified)	TRPC4 block -6
Cc1ccc(OCC(=O)Nc2cccc(O)c2)cc1C	none
CC1CN(C2CCN(C(=O)c3cccc(Cl)c3)CC2)CC(C)O1 (stereo unspecified)	none
CCNC(=O)CC1C(=O)N(C)C(=S)N1NC(=O)c1ccc(Cl)cc1 (stereo unspecified)	none
COc1ccc(CNC(=O)CS(=O)(=O)Cc2nc(-c3ccc(OC)cc3)oc2C)cc1	none
COc1cc(CN2CCC(CO)(CCOc3ccccc3)CC2)cc(OC)c1	TRPC4 block -5
O=Cc1cc(N=Nc2ccccc2Cl)ccc1O	TRPC4 block -7
Cc1ccc(C(=O)/C=C/NCc2ccc(F)cc2)cc1	none
CCOC(=O)C1(Cc2cccc(OC)c2)CCN(Cc2cccc(O)c2)CC1	TRPC4 block -8
COc1c(/C=N/Nc2nc(N3CCCCC3)nc(N3CCCCC3)n2)cccc1[N+](=O)[O-]	none
O=C1NN(c2ccccc2)C(=O)C2C1C1C=CC2C12CC2 (stereo unspecified)	none
CCOC(=O)C1(Cc2cccc(OC)c2)CCN(Cc2ccc(OC)c(OC)c2)CC1	none
CCOC(=O)N1CCN(C(=O)CCN2C(=O)COc3ccccc32)CC1	none
O=C(Cc1cccc(F)c1F)NC1CCCN(Cc2ccc(Cl)cc2)C1 (stereo unspecified)	TRPC4 agonist 106
Cc1ccc2[nH]c(C(=O)N3CCCCC3)cc2c1	none
Cc1cc(C)c2c3c(sc2n1)C(c1cccc(F)c1)C(C#N)=C(N)O3 (stereo unspecified)	none
CCOC(=O)CCn1c(=O)c2c(nc(Br)n2Cc2ccccc2)n(C)c1=O	TRPC4 block -5
COc1ccc(Br)cc1S(=O)(=O)Nc1ncccc1C	none
CCCCN(CC)CCCNC(=O)Cn1nc(Cc2ccncc2)c2ccccc2c1=O	TRPC4 agonist 133
Cc1ccc(NS(=O)(=O)c2cc([N+](=O)[O-])ccc2NNC(=S)Nc2cccc(Cl)c2)c(C)c1	none
CC1(C)C(=O)Nc2ccccc2N1C(=O)COC(=O)C1CCCCC1	TRPC4 potent 10
COc1cc2nc(Nc3ccc(C)c(Cl)c3)nc(N)c2cc1OC	none
CSc1ccc(S(=O)(=O)NCC(=O)OCC(=O)N(C)Cc2ccccc2)cc1[N+](=O)[O-]	TRPC4 potent 17
CC(Sc1nnnn1-c1ccccc1)C(=O)Nc1ccc(N2CCN(C)CC2)cc1 (stereo unspecified)	TRPC4 agonist 47
COc1ccc(Sc2nc(-c3ccccc3)ncc2C(=O)O)cc1	TRPC4 block -7
COC(=O)c1[nH]c2ccccc2c1NC(=O)CN1CC(C)OC(C)C1 (stereo unspecified)	none
Cn1ncc([N+](=O)[O-])c1C(=O)Nc1ccc2c(c1)OCCO2	none
Cc1nn(-c2ccccc2)c2nc(-c3ccccc3)cc(C(=O)N3CCOCC3)c12	TRPC4 potent 14
C=CCNc1nc(N2CCCC2)nc2ccccc12	TRPC4 block -7
O=C(Nc1ccc2c(c1)CCC2)c1cnc(Cl)c(Cl)c1	none
